Reference: ChEMBL document CHEMBL2407075, “Sulphonamido-quinoxalines: search for anticancer agent” (Eur J Med Chem, 2013)

Experiments:
Type in all cases: functional
786-0 = test: Growth inhibition of human 786-0 cells assessed as cell growth at 10^-4 M after 48 hrs by sulforhodamine B assay; conditions: 786-0, 48 h, read-out: Activity
Method in brief: (§1)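 Five-dose NCI-60 run (0.01, 0.1, 1, 10 and 100 µM, as 10-fold dilutions from a DMSO stock made at 400× the top final level). Cells were grown in RPMI 1640 with 5% FBS and 2 mM glutamine and plated for 24 h. They were then exposed for 48 h at 37 °C and 5% CO2. TCA fixation was followed by SRB staining with A515 read-out. Percent growth was taken relative to time-zero and control plates.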

OVCAR-4 = test: Growth inhibition of human OVCAR4 cells assessed as cell growth at 10^-4 M after 48 hrs by sulforhodamine B assay; conditions: OVCAR-4, 48 h, read-out: Activity
SR = test: Growth inhibition of human SR cells assessed as cell growth at 10^-4 M after 48 hrs by sulforhodamine B assay; conditions: read-out: Activity
T47D = test: Growth inhibition of human T47D cells assessed as cell growth at 10^-5 M after 48 hrs by sulforhodamine B assay; conditions: read-out: Activity
BT-549 = test: Growth inhibition of human BT549 cells assessed as cell growth at 10^-5 M after 48 hrs by sulforhodamine B assay; conditions: BT-549, 48 h, read-out: Activity; method in brief: as §1
MDA-MB-231 = test: Growth inhibition of human MDA-MB-231 cells assessed as cell growth at 10^-5 M after 48 hrs by sulforhodamine B assay; conditions: MDA-MB-231, 48 h, read-out: Activity
RXF 393 = test: Growth inhibition of human RXF393 cells assessed as cell growth at 10^-5 M after 48 hrs by sulforhodamine B assay; conditions: RXF 393, 48 h, read-out: Activity
MOLT-4 [1] = test: Growth inhibition of human MOLT4 cells assessed as cell growth at 10^-5 M after 48 hrs by sulforhodamine B assay; conditions: MOLT-4, 48 h, read-out: Activity
Malme-3M = test: Growth inhibition of human MALME-3M cells assessed as cell growth at 10^-6 M after 48 hrs by sulforhodamine B assay; conditions: read-out: Activity
U-251 = test: Growth inhibition of human U251 cells assessed as cell growth at 10^-6 M after 48 hrs by sulforhodamine B assay; conditions: U-251, 48 h, read-out: Activity
SNB-75 [2] = test: Growth inhibition of human SNB75 cells assessed as cell growth at 10^-6 M after 48 hrs by sulforhodamine B assay; conditions: SNB-75, 48 h, read-out: Activity
HT-29 = test: Growth inhibition of human HT-29 cells assessed as cell growth at 10^-6 M after 48 hrs by sulforhodamine B assay; conditions: HT-29, 48 h, read-out: Activity
Method in brief: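 Five-dose screen at NCI. Cells in RPMI 1640 with 5% FBS and 2 mM L-glutamine, seeded at 5000–40,000 cells/well and grown 24 h at 37 °C, 5% CO2 before dosing, with time-zero plates TCA-fixed. Drug diluted from DMSO stock to 0.01, 0.1, 1, 10 and 100 µM final, 48 h. Cells fixed with cold TCA (10% final), stained with 0.4% SRB and read at 515 nm. Percent growth from Tz, control and test absorbances; GI50, TGI and LC50 from dose-response curves.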

TK-10 = test: Growth inhibition of human TK10 cells assessed as cell growth at 10^-7 M after 48 hrs by sulforhodamine B assay; conditions: TK-10, 48 h, read-out: Activity
OVCAR-5 = test: Growth inhibition of human OVCAR5 cells assessed as cell growth at 10^-7 M after 48 hrs by sulforhodamine B assay; conditions: OVCAR-5, 48 h, read-out: Activity
SK-MEL-5 = test: Growth inhibition of human SK-MEL-5 cells assessed as cell growth at 10^-7 M after 48 hrs by sulforhodamine B assay; conditions: SK-MEL-5, 48 h, read-out: Activity
SF-295 = test: Growth inhibition of human SF295 cells assessed as cell growth at 10^-7 M after 48 hrs by sulforhodamine B assay; conditions: SF-295, 48 h, read-out: Activity
OVCAR-8 = test: Growth inhibition of human OVCAR8 cells assessed as cell growth at 10^-8 M after 48 hrs by sulforhodamine B assay; conditions: OVCAR-8, 48 h, read-out: Activity
SF-539 = test: Growth inhibition of human SF539 cells assessed as cell growth at 10^-8 M after 48 hrs by sulforhodamine B assay; conditions: SF-539, 48 h, read-out: Activity
A549 = test: Growth inhibition of human A549/ATCC cells assessed as cell growth at 10^-8 M after 48 hrs by sulforhodamine B assay; conditions: A549, 48 h, read-out: Activity; method in brief: as §1
UACC-257 = test: Growth inhibition of human UACC257 cells after 48 hrs by sulforhodamine B assay; conditions: UACC-257, 48 h, read-out: LC50 (the source's name)
Method in brief: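 NCI-60 screen. Cells grown in RPMI 1640 with 5% FBS and 2 mM L-glutamine, plated at 5000–40,000 cells/well and preincubated 24 h at 37 °C, 5% CO2. A time-zero plate is TCA-fixed at drug addition. DMSO stocks diluted in medium; five concentrations (0.01, 0.1, 1, 10, 100 µM). Exposure 48 h, then cold TCA fixation and 0.4% SRB staining, absorbance at 515 nm. GI50 is taken from the growth-percentage curve relative to time zero and control.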

SNB-75 [3] = test: Growth inhibition of human SNB75 cells after 48 hrs by sulforhodamine B assay; conditions: SNB-75, 48 h; for CC50: read-out: LC50 (the source's name)
Method in brief: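 Five-dose NCI 60 screen at 0.01, 0.1, 1, 10 and 100 µM, 48 h exposure after 24 h preincubation, in RPMI 1640 with 5% FBS and 2 mM glutamine. Fixed with TCA (10% final for adherent cells, 16% for suspension cells), stained with SRB, A515 read. Percent growth uses time-zero (Tz), control and treated plates. GI50, TGI and LC50 are read from the dose-response curves.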

NCI-H226 = test: Growth inhibition of human NCI-H226 cells after 48 hrs by sulforhodamine B assay; conditions: NCI-H226, 48 h, read-out: LC50 (the source's name)
Method in brief: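 Adherent cells in RPMI 1640 with 5% FBS and 2 mM L-glutamine were plated at 5000–40,000 cells/well and grown 24 h. Five concentrations (0.01–100 µM, DMSO stock) were added for 48 h at 37 °C. Cells were fixed with cold TCA (10% final) and stained with SRB, read at 515 nm. GI50 came from log concentration–growth curves against time-zero and control plates.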

MOLT-4 [4] = test: Growth inhibition of human MOLT4 cells after 48 hrs by sulforhodamine B assay; conditions: MOLT-4, 48 h; for CC50: read-out: LC50 (the source's name)
Method in brief: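 Leukemia suspension cells in RPMI 1640 with 5% FBS and 2 mM L-glutamine were plated at 5000–40,000 cells/well and grown 24 h. Five concentrations (0.01–100 µM) were given for 48 h at 37 °C. Settled cells were fixed with 80% TCA (16% final) and SRB-stained, read at 515 nm. GI50 came from dose–response curves against time-zero and control plates.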

O=S(=O)(Nc1ccc(Cl)cc1)c1ccc2nc(-c3ccccc3)c(-c3ccccc3)nc2c1
growth at 100 µM (786-0): 75%
growth at 100 µM (OVCAR-4): 52%
growth at 100 µM (SR): 50%
growth at 10 µM (T47D): -20%
growth at 10 µM (BT-549): -20%
growth at 10 µM (MDA-MB-231): -78%
growth at 10 µM (RXF 393): -41%
growth at 10 µM (MOLT-4 [1]): -39%
growth at 1 µM (Malme-3M): 103%
growth at 1 µM (U-251): 87%
growth at 1 µM (SNB-75 [2]): 69%
growth at 1 µM (HT-29): 85%
growth at 0.1 µM (TK-10): 99%
growth at 0.1 µM (OVCAR-5): 92%
growth at 0.1 µM (SK-MEL-5): 95%
growth at 0.1 µM (SF-295): 90%
growth at 0.01 µM (OVCAR-8): 96%
growth at 0.01 µM (SF-539): 99%
growth at 0.01 µM (A549): 94%
CC50 (UACC-257): > 100 µM
GI50 (SNB-75 [3]): 2120 nM
TGI (SNB-75 [3]): > 100 µM
CC50 (SNB-75 [3]): > 100 µM
CC50 (NCI-H226): > 100 µM
CC50 (MOLT-4 [4]): > 100 µM

O=S(=O)(Nc1ccccn1)c1ccc2nc(-c3ccccc3)c(-c3ccccc3)nc2c1
growth at 100 µM (786-0): 50%
growth at 100 µM (OVCAR-4): 21%
growth at 100 µM (SR): 18%
growth at 10 µM (T47D): -22%
growth at 10 µM (BT-549): -34%
growth at 10 µM (MDA-MB-231): -60%
growth at 10 µM (RXF 393): -44%
growth at 10 µM (MOLT-4 [1]): -29%
growth at 1 µM (Malme-3M): 115%
growth at 1 µM (U-251): 84%
growth at 1 µM (SNB-75 [2]): 75%
growth at 1 µM (HT-29): 79%
growth at 0.1 µM (TK-10): 99%
growth at 0.1 µM (OVCAR-5): 93%
growth at 0.1 µM (SK-MEL-5): 92%
growth at 0.1 µM (SF-295): 91%
growth at 0.01 µM (OVCAR-8): 100%
growth at 0.01 µM (SF-539): 96%
growth at 0.01 µM (A549): 95%
CC50 (UACC-257): > 100 µM
GI50 (SNB-75 [3]): 2230 nM
TGI (SNB-75 [3]): > 100 µM
CC50 (SNB-75 [3]): > 100 µM
CC50 (NCI-H226): > 100 µM
GI50 (MOLT-4 [4]): 1890 nM
CC50 (MOLT-4 [4]): > 100 µM
